Test results from ChEMBL document CHEMBL4706499, “PTG-0861: A novel HDAC6-selective inhibitor as a therapeutic strategy in acute myeloid leukaemia” (Eur J Med Chem, 2020).
Active and inactive are the calls of the source. The rule behind the calls is not given here.

Key:
Histone deacetylase 3 = Histone deacetylase 3 (Homo sapiens, UniProt O15379); assay: Inhibition of recombinant full length human HDAC3 expressed in SF9 baculovirus using FAM- labelled acetylated peptide as substrate measured by Electrophoretic mobility shift assay
Histone deacetylase 3, sequence (O15379 whole entry): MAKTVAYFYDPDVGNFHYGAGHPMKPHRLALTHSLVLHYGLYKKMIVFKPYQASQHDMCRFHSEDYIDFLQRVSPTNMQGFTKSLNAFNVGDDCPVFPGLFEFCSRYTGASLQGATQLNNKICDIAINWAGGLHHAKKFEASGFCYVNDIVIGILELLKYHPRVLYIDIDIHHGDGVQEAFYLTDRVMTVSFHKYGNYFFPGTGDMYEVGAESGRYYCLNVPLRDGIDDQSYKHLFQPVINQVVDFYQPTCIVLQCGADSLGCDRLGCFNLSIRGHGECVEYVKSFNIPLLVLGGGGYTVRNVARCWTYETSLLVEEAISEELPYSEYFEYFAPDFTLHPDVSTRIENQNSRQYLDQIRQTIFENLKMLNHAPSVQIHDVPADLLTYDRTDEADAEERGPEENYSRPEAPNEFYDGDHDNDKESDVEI

MV4-11 [1] = assay: Induction of apoptosis in human MV4-11 cells assessed as early apoptotic cells at 0.25 microM measured after 18 hrs by Annexin V/Propidium iodide stain based Flow cytometry assay (reference value: 1.7%); type: functional
[2] = Toxicity in CD-1 mouse assessed as changes in body weight at 20 mg/kg, po measured after 5 days; type: organism-based; conditions: in vivo, 120 h, time 5 day
[3] = Selectivity ratio of IC50 for full length recombinant human HDAC3 to IC50 for full length recombinant human HDAC6
Fibroblast = assay: Cytotoxicity against human fibroblasts measured after 72 hrs by spectrophotometer method; type: cell-based
[4] = AUC (infinity) in CD1 mouse at 20 mg/kg, ip measured after 24 hrs by LC/MS/MS method; type: ADME, organism-based; set-up: route intraperitoneal, dose 20 mg/kg, time 24 hrs; conditions: in vivo
MV4-11 [5] = assay: Induction of apoptosis in human MV4-11 cells assessed as late apoptotic cells at 4 microM measured after 18 hrs by Annexin V/Propidium iodide stain based Flow cytometry assay (reference value: 4.91%); type: functional
MV4-11 [6] = assay: Induction of apoptosis in human MV4-11 cells assessed as viable cells at 1 microM measured after 18 hrs by Annexin V/Propidium iodide stain based Flow cytometry assay (reference value: 53.27%); type: functional; conditions: read-out: Activity
Histone deacetylase 5 = Histone deacetylase 5 (Homo sapiens, UniProt Q9UQL6); assay: Inhibition of recombinant full length human HDAC5 expressed in SF9 baculovirus using FAM- labelled acetylated peptide as substrate measured by Electrophoretic mobility shift assay
Histone deacetylase 5, sequence (Q9UQL6 whole entry): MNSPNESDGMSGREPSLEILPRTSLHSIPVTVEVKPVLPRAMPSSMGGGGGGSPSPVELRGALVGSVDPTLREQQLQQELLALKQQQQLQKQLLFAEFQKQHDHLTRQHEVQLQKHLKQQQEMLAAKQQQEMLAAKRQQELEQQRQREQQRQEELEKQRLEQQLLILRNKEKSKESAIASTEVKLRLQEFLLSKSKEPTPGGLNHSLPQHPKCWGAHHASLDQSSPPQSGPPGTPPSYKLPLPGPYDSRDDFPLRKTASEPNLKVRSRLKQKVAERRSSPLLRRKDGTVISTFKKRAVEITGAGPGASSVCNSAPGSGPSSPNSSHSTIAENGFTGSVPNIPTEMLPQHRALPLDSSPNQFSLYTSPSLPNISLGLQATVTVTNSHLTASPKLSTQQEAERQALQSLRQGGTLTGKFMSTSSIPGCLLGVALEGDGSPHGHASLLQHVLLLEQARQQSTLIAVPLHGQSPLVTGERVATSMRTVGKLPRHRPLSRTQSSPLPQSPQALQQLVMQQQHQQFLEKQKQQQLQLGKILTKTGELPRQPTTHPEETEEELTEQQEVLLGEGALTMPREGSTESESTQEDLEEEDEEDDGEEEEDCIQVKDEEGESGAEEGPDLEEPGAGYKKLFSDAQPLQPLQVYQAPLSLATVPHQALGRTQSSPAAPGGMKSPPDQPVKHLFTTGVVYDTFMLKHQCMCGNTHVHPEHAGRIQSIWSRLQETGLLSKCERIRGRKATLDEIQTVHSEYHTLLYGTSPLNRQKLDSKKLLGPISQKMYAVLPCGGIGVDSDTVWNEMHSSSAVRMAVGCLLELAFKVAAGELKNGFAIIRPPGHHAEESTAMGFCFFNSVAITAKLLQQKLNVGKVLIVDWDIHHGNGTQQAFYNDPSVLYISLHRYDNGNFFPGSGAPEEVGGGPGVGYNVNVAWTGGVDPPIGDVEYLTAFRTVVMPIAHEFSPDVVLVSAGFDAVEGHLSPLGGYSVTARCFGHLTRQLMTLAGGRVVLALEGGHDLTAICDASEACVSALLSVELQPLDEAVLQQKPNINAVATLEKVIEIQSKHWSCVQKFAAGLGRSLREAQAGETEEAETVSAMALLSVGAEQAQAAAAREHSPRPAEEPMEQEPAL

[7] = molecular target: T1, Protein deacetylase HDAC6 (Homo sapiens) (UniProt Q9UBN7); assay: Inhibition of HDAC6 in human MV4-11 cells assessed as increase in acetylation of alpha tubulin at 0.5 uM measured after 6 hrs by Western blot assay relative to histone H3 acetylation; type: cell-based
T1 sequence (whole entry): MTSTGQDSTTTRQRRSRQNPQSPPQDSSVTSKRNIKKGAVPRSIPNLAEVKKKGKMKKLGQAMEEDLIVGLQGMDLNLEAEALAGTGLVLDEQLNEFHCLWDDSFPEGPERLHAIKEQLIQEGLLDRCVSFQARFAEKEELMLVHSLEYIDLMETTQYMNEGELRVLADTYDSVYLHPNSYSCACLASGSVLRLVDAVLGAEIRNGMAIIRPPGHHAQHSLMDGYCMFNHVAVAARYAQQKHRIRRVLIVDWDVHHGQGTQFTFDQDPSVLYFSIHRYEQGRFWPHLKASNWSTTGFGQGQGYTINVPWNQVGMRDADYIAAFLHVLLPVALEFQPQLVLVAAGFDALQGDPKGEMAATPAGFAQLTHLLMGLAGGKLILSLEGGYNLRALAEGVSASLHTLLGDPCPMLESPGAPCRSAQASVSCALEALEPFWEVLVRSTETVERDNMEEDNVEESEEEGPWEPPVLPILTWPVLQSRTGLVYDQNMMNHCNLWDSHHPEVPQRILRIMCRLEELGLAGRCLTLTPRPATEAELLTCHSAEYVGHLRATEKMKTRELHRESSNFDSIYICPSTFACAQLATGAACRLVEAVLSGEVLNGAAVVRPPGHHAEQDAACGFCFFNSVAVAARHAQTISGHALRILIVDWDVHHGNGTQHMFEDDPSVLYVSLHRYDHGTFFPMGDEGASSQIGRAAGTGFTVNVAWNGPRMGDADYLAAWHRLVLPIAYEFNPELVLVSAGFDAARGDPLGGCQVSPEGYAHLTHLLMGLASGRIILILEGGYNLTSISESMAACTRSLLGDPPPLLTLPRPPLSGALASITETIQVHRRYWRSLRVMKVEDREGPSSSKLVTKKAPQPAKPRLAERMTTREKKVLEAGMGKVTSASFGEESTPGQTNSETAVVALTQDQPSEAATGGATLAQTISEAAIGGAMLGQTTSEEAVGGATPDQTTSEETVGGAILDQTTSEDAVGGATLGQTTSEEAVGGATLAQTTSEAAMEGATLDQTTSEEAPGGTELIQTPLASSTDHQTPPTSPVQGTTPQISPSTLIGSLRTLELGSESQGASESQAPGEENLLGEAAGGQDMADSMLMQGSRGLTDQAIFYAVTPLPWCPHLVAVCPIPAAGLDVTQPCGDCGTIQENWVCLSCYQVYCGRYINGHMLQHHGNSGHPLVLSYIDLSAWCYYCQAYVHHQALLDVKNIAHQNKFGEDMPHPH
Procedure, shortened: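 MV4-11 cells were exposed to a range of concentrations for 6 h. Protein extracts were run on SDS-PAGE and immunoblotted for acetylated α-tubulin, acetylated histone H3 and acetylated histone H4, with HSC70 as the loading reference. A representative blot of three independent experiments is shown.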

Histone deacetylase 1 = Histone deacetylase 1 (Homo sapiens, UniProt Q13547); assay: Inhibition of recombinant full length human HDAC1 expressed in SF9 baculovirus using FAM- labelled acetylated peptide as substrate measured by Electrophoretic mobility shift assay
Histone deacetylase 1, sequence (Q13547 whole entry): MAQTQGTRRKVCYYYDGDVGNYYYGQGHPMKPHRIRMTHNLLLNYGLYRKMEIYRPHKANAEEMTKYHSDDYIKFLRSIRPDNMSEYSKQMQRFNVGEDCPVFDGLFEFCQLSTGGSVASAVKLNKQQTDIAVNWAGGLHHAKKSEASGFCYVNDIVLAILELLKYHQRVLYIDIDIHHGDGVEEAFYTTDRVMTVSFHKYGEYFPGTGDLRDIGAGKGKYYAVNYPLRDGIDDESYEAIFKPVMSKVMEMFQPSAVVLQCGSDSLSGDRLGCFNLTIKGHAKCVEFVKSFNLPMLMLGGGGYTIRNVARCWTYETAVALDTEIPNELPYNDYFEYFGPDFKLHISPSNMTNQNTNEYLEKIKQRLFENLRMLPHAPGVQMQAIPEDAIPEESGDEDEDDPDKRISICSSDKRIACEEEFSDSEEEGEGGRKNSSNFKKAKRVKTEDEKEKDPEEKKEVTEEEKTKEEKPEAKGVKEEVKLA

[8] = Toxicity in CD-1 mouse assessed as visible signs of toxicity at 20 mg/kg, po measured after 5 days; type: organism-based; conditions: in vivo, 120 h, time 5 day
[9] = Intrinsic clearance in mouse hepatocytes assessed per 10^6 cells measured after 120 mins by LC/MS/MS method; type: ADME, cell-based, Hepatocyte; conditions: read-out: CLH
Histone deacetylase 11 = molecular target: T2, Histone deacetylase 11 (Homo sapiens, UniProt Q96DB2); assay: Inhibition of recombinant full length human HDAC11 expressed in SF9 baculovirus using FAM- labelled acetylated peptide as substrate measured by Electrophoretic mobility shift assay
T2 sequence (Q96DB2 whole entry): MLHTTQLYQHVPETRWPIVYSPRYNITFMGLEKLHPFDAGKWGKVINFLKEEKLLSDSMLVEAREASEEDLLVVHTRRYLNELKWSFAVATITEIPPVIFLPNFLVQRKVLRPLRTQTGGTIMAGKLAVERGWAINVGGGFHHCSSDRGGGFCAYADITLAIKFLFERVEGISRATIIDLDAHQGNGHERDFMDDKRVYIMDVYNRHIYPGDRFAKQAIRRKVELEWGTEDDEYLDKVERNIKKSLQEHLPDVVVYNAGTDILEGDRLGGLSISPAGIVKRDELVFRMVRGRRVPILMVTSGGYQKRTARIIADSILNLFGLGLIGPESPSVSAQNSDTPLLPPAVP

MV4-11 [10] = assay: Induction of apoptosis in human MV4-11 cells assessed as early apoptotic cells at 1 microM measured after 18 hrs by Annexin V/Propidium iodide stain based Flow cytometry assay (reference value: 1.7%); type: functional
[11] = Apparent permeability across basolateral to apical side in human Caco2 cells measured after 2 hrs by LC-MS/MS method; type: ADME, cell-based; conditions: Caco-2
Procedure, shortened: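 Bidirectional Caco-2 permeability was measured as Papp in the apical-to-basolateral and basolateral-to-apical directions. The efflux ratio was calculated from the two directional Papp values.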

[12] = Glutathione reactivity at pH 7.4 assessed as compound remaining measured after 30 mins by LC-MS/MS method; type: physicochemical; conditions: glutathione solution, read-out: Stabilty
Histone deacetylase 4 = Histone deacetylase 4 (Homo sapiens, UniProt P56524); assay: Inhibition of recombinant full length human HDAC4 expressed in SF9 baculovirus using FAM- labelled acetylated peptide as substrate measured by Electrophoretic mobility shift assay
Histone deacetylase 4, sequence (P56524 whole entry): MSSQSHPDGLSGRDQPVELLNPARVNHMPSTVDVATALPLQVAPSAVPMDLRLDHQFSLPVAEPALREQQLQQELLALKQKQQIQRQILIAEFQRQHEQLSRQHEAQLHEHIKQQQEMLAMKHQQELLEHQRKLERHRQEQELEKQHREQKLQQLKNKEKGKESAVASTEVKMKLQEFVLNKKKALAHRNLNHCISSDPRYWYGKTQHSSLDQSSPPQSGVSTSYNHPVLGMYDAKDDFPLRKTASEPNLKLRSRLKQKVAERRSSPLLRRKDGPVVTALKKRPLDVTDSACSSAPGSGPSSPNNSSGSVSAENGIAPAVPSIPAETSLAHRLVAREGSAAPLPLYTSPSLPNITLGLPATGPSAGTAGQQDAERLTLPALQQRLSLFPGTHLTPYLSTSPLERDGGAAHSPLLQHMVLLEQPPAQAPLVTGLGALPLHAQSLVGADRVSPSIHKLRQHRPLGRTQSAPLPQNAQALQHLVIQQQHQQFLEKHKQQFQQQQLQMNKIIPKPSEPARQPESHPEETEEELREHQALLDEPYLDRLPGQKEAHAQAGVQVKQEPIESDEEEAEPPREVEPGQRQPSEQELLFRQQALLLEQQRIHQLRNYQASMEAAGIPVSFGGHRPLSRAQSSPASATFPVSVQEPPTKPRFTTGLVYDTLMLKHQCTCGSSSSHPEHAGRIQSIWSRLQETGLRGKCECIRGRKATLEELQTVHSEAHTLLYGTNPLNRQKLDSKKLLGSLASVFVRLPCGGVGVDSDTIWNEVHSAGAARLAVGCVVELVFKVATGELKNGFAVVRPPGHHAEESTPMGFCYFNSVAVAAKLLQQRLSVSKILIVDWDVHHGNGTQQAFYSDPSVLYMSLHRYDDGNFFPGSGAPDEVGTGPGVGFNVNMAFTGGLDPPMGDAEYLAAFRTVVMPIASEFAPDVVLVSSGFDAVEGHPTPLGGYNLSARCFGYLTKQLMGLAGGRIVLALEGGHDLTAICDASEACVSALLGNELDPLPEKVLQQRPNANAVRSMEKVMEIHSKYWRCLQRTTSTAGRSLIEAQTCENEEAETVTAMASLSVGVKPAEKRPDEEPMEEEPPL

IC50 (Histone deacetylase 3): 215 nM | Ratio IC50 [3]: 36.3 | AUC(0-inf) [4]: 219 ng·h/mL | IC50 (Histone deacetylase 5): > 1000 nM | inhibition [7]: Active | IC50 (Histone deacetylase 1): > 1000 nM | hepatocyte CLint [9]: 27.3 µL/min/1e6 cells | IC50 (Histone deacetylase 11): > 1000 nM | Papp B→A at 2 h [11]: 0.94 ×10⁻⁶ cm/s | remaining at 0.5 h [12]: 96.4% | IC50 (Histone deacetylase 4): > 1000 nM
SMILES: O=C(NO)c1ccc(CNC(=O)c2c(F)c(F)c(F)c(F)c2F)cc1
Activity (MV4-11 [1]): 1.69% | Activity [2]: Non-Toxic | IC50 (Fibroblast): 11.5 µM | Activity (MV4-11 [5]): 41% | viability at 1 µM (MV4-11 [6]): 35.6% | Activity [8]: Non-Toxic | Activity (MV4-11 [10]): 4.27%
